According to ChEMBL document CHEMBL3739299, “8-Hydroxyquinoline-based inhibitors of the Rce1 protease disrupt Ras membrane localization in human cells” (Bioorg Med Chem, 2016):
Activity calls are given as the source filed them. No cut-off for these calls is given here.

Tests used:
[1] = Cytotoxicity against human HCT116 cells assessed as cell death at 25 uM after 20 hrs by celltiter blue assay (reference value: 0.4%); type: cell-based; conditions: hct-116, 20 h
Summary of the method: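 HCT-116 cells grown in DMEM with 10% FBS and 1% NEAA at 37 °C, 5% CO2, seeded 7 × 10^3 per well, exposed 20 h to 25 μM compound (0.4% DMSO vehicle; untreated control). CellTiter-Blue added for 4 h, fluorescence read at 560/590 nm. Values relative to untreated cells, mean of three independent experiments with SEM.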

[2] = target: T1, CAAX prenyl protease 1 homolog (Homo sapiens) (UniProt O75844); test: Inhibition of human FACE1-mediated CaaX protease activity at 10 uM measured every 30 to 60 seconds for 60 mins
T1 sequence (whole entry): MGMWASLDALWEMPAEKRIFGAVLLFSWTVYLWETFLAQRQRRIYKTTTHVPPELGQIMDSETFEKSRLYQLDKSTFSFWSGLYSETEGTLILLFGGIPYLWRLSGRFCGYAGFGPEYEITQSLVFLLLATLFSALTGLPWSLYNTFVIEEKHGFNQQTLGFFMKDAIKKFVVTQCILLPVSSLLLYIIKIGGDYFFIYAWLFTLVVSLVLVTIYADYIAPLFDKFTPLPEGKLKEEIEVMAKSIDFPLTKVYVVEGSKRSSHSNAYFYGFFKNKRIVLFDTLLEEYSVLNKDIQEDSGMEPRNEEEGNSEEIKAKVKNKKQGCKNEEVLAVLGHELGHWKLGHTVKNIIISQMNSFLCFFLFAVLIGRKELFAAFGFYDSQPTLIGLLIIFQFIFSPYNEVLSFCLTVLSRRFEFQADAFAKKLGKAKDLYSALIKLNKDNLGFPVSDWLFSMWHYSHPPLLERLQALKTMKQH
Summary of the method: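 Human Ste24 overexpressed in yeast strain SM3614 (ste24 rce1 null); membranes 0.25 mg/mL final in 200 mM Tris pH 7.5, 200 mM NaCl, 1 mg/mL BSA. Pretreated 15 min at 30 °C with 10 μM compound in duplicate, then 20 μM ABZ-KSKTKC(farnesyl)VIQL substrate added. Fluorescence (ex 320/em 420) read every 30–60 s for 60 min at 30 °C. Initial velocities normalised via trypsin-digest maximum fluorescence and expressed as % of DMSO control. SD shown.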

[3] = target: T2, CAAX prenyl protease 2 (Homo sapiens) (UniProt Q9Y256); test: Inhibition of human Rce1-mediated CaaX protease activity using […] and […] as substrate assessed as residual activity at 10 uM measured every 30 to 60 seconds for 60 mins
T2 sequence (whole entry): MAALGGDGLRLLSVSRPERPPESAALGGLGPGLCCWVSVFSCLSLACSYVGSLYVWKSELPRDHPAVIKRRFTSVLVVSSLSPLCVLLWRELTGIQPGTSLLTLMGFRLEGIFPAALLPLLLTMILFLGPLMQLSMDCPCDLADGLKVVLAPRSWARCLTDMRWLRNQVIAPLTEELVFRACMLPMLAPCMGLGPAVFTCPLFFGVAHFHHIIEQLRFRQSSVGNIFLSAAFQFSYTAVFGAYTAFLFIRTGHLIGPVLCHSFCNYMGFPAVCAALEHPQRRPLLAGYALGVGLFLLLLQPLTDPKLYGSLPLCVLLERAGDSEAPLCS
Summary of the method: (§1)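 Membranes from yeast SM3614 (ste24 rce1 null) overexpressing human Rce1, 0.25 mg/mL final in 200 mM Tris pH 7.5, 200 mM NaCl, 1 mg/mL BSA. […] Reaction started with 20 μM ABZ-KSKTKC(farnesyl)QLIM. Fluorescence (ex 320/em 420) read every 30–60 s for 60 min at 30 °C. Initial velocities trypsin-normalised; activity given as % of DMSO control.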

CAAX prenyl protease 2 = target: T3, CAAX prenyl protease 2 (Homo sapiens, UniProt Q9Y256); test: Inhibition of human Rce1-mediated CaaX protease activity using ABZ-KSKTKC(farnesyl)QIIM and ABZ-KSKTKC(farnesyl)VIQI as substrate assessed as residual activity measured every 30 to 60 seconds for 60 mins; summary of the method: as §1
T3 sequence (Q9Y256 whole entry): T2 sequence (whole entry)

[4] = system: Protein farnesyltransferase (Rattus norvegicus); test: Inhibition of protein farnesyltransferase (rat) at 50 uM measured every 40 seconds for 60 mins
[5] = target: T2, CAAX prenyl protease 2 (Homo sapiens); test: Inhibition of Rce1 in human HCT116 cells assessed as mislocalization of EGFP-K-Ras in plasma membrane at 25 uM after 20 hrs by fluorescence assay; conditions: HCT-116
[6] = target: T2, CAAX prenyl protease 2 (Homo sapiens); test: Effect on EGFP-N-Ras plasma membrane association in human HCT116 cells at 25 uM after 20 hrs by fluorescence assay; conditions: HCT-116
[7] = target: T2, CAAX prenyl protease 2 (Homo sapiens); test: Effect on EGFP-H-Ras plasma membrane association in human HCT116 cells at 25 uM after 20 hrs by fluorescence assay; conditions: HCT-116

CC(C)(C)c1ccc(NC(c2ccccc2)c2ccc3ccccc3c2O)cc1 (stereo not drawn)
Cell death [1]: < 10% | inhibition [2]: inactive | Activity [3]: 38% | IC50 (CAAX prenyl protease 2): 5 µM

Oc1c(C(Nc2ccccc2)c2ccccc2)cc(Br)c2ccccc12 (stereo not drawn)
Cell death [1]: < 10% | inhibition [2]: inactive | Activity [3]: 27% | IC50 (CAAX prenyl protease 2): 5.4 µM

O=C(O)c1ccc(NC(c2ccc(F)cc2)c2ccc3cccnc3c2O)cc1 (stereo not drawn)
Cell death [1]: < 10% | inhibition [2]: inactive | Activity [3]: 32% | IC50 (CAAX prenyl protease 2): 8.2 µM

Cc1ccc(NC(c2ccccc2)c2ccc3cccnc3c2O)cc1 (stereo not drawn)
inhibition [2]: inactive | Activity [3]: 54% | IC50 (CAAX prenyl protease 2): 8.8 µM

O=C(O)c1ccc(NC(c2ccc3ccccc3c2O)c2c(F)cc(Br)cc2F)cc1 (stereo not drawn)
Cell death [1]: < 10% | inhibition [2]: inactive | Activity [3]: 21% | IC50 (CAAX prenyl protease 2): 3.8 µM

O=C(O)c1ccc(NC(c2ccc3cccnc3c2O)C2CCCCC2)cc1 (stereo not drawn)
Cell death [1]: < 10% | inhibition [2]: inactive | Activity [3]: 34% | IC50 (CAAX prenyl protease 2): 9.8 µM

O=[N+]([O-])c1ccc(C(Nc2ccccc2)c2ccc3cccnc3c2O)cc1 (stereo not drawn)
inhibition [2]: inactive | Activity [3]: 85% | IC50 (CAAX prenyl protease 2): 11 µM

O=C(O)c1ccc(NC(c2ccccc2)c2ccc3cccnc3c2O)cc1 (stereo not drawn)
Cell death [1]: < 10% | inhibition [2]: inactive | Activity [3]: 25% | IC50 (CAAX prenyl protease 2): 6.9 µM

N#Cc1ccc(C(Nc2ccc(C(=O)O)cc2)c2ccc3cccnc3c2O)cc1 (stereo not drawn)
inhibition [2]: inactive | Activity [3]: 76% | IC50 (CAAX prenyl protease 2): 16 µM

Oc1c(C(Nc2ccccc2)c2ccccc2)ccc2ccccc12 (stereo not drawn)
Cell death [1]: < 10% | inhibition [2]: inactive | Activity [3]: 17% | IC50 (CAAX prenyl protease 2): 4.9 µM

Oc1c(C(Nc2ccccc2)c2c(F)cc(Br)cc2F)ccc2ccccc12 (stereo not drawn)
Cell death [1]: 40% | inhibition [2]: inactive | Activity [3]: 45% | IC50 (CAAX prenyl protease 2): 9.4 µM

O=C(O)c1ccc(NC(c2ccccn2)c2ccc3cccnc3c2O)cc1 (stereo not drawn)
inhibition [2]: inactive | Activity [3]: 90% | IC50 (CAAX prenyl protease 2): 38 µM

O=C(O)c1ccc(NC(c2ccc(Br)cc2)c2ccc3cccnc3c2O)cc1 (stereo not drawn)
Cell death [1]: 25% | inhibition [4]: inactive | inhibition [2]: inactive | Activity [3]: 23% | K-Ras plasma membrane association [5]: 16% | IC50 (CAAX prenyl protease 2): 6.7 µM

Cc1ccc(C(Nc2ccc(C(=O)O)cc2)c2ccc3cccnc3c2O)cc1 (stereo not drawn)
inhibition [2]: inactive | Activity [3]: 32% | IC50 (CAAX prenyl protease 2): 7.1 µM

Oc1c(C(Nc2ccccc2)c2ccccc2)ccc2cccnc12 (stereo not drawn)
Cell death [1]: < 10% | PM association [6]: 10% | inhibition [4]: inactive | inhibition [2]: inactive | Activity [3]: 39% | PM association [7]: 14% | IC50 (CAAX prenyl protease 2): 8.9 µM

O=C(O)c1ccc(NC(c2ccccc2)c2ccc3ccccc3c2O)cc1 (stereo not drawn)
Cell death [1]: < 10% | inhibition [2]: inactive | Activity [3]: 19% | IC50 (CAAX prenyl protease 2): 4.2 µM

O=C(O)c1ccc(NC(c2cccnc2)c2ccc3cccnc3c2O)cc1 (stereo not drawn)
inhibition [2]: inactive | Activity [3]: 70% | IC50 (CAAX prenyl protease 2): 14 µM

O=C(O)c1ccc(NC(c2ccc(Br)cc2)c2ccc3ccccc3c2O)cc1 (stereo not drawn)
Cell death [1]: < 10% | inhibition [2]: inactive | Activity [3]: 23% | IC50 (CAAX prenyl protease 2): 3.9 µM

O=C(O)c1cccc(NC(c2ccccc2)c2ccc3ccccc3c2O)c1 (stereo not drawn)
Cell death [1]: < 10% | inhibition [4]: inactive | inhibition [2]: inactive | Activity [3]: 23% | IC50 (CAAX prenyl protease 2): 5.3 µM

CCOC(=O)c1ccc(NC(c2ccc(Cl)cc2)c2ccc3cccnc3c2O)cc1 (stereo not drawn)
Cell death [1]: < 10% | Activity [3]: 71%
